This is an account of results in PubChem BioAssay AID588704 (Broad Institute, 2011).

As a reminder, the AC50 is the concentration giving half of the maximal activity seen.

Molecules are shown by their SMILES. The source made the active and inactive calls.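 The calls were made as follows: active = strong luminescence drop, meaning toxicity to breast epithelial cells with E-cadherin silenced, a stem-like cancer model; inactive = the rest.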

System in the first assay: not listed separately
The assay can be described thus: cytotoxicity toward E-cadherin-knockdown HMLE CSC-like cells – cell-based, CellTiter-Glo luminescence, dry powder, dose response (AID 588704). The conditions noted are these: HMLE_shECad viability, CellTiter-Glo luminescence, 72 h. A digest of the protocol: (§1)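 Doses: 0.010–32 µM final / System: EMT-induced HMLE_shECad cancer stem cell-like cells / Input: 1000 cells per well at seeding / Measured by: luminescent ATP assay (CellTiter-Glo) / Buffer or medium: serum-free screening medium for plating / Control set: DMSO-only wells / Repeats: duplicate / Timing: 72 h compound exposure, dosing at 24 h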
Take `O=C(COc1ccc(Cl)cc1Cl)N/N=C/c1cnc[nH]1`: the outcome was inactive.

For another assay, the system named is HMLE_shECad viability, CellTiter-Glo luminescence, 72 h. The assay is described as above.
Conditions: not given
A digest of the protocol: as §1
Consider `O=C(COc1cc(Cl)ccc1Cl)N/N=C/c1ccc[nH]1`, for which the AC50 is 930 nM.
`Cc1cc(Cl)ccc1OCC(=O)N/N=C/c1ccc[nH]1`: the AC50 was 4580 nM.
On to `O=C(COc1ccc(Cl)cc1Cl)N/N=C/c1ccc[nH]1`, for which the AC50 was 3390 nM.
The same measure, in the same setting: for `O=C(COc1c(Cl)cc(Cl)cc1Cl)N/N=C/c1ccc[nH]1` the value was 470 nM; for `O=C(N/N=C/c1ccc[nH]1)c1cc2ccccc2o1`, 2460 nM.
On the same count and under the same terms, for `CC(C)(C)c1ccc2c(c1)OC(C(=O)N/N=C/c1ccc[nH]1)CO2` (configuration not stated) the value was 3480 nM.
